Test results as given in ChEMBL document CHEMBL1123619, “Isothiourea derivatives of 6-phenyl-2,3,5,6-tetrahydroimidazo[2,1-b]thiazole with broad-spectrum anthelmintic activity” (J Med Chem, 1987).
Calls of active or inactive are those of the source. The rule behind the calls is not given here.

Experiments:
[1] = test system: Heligmosomoides polygyrus; test: Nematocidal activity against Nematospiroides dubius induced necropsy in mouse, oral administration 200 mg/kg; format: functional
Method in brief: (§1)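 Seven-week-old female LACA mice infected orally with 100 N. dubius L3 larvae; single gavage dose given at day 10 of infection, groups of four mice; necropsy 4 days later; percent activity from worm burdens of treated versus untreated groups.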

Fasciola hepatica = test: Anthelmintic activity against adult liver fluke (Fasciola hepatica) in sheep following 30 mg/kg p.o.; format: functional; settings: route oral
Method in brief: (§2)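 Sheep dosed with a single oral dose. Fecal fluke egg output monitored after treatment. Animals necropsied only if the fecal egg count fell. Postmortem Fasciola hepatica burdens compared with untreated control sheep (mean of 10 controls). Single animals per test unless otherwise indicated, with group size given in parentheses. I denotes no effect on fecal fluke egg output.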

Ovis aries [2] = test: Anthelmintic activity against adult liver fluke (Fasciola hepatica) in sheep, after peroral administration of 30 mg/kg; I means no effect on sheep fecal fluke egg output; format: functional, organism-based; design: dose 30 mg/kg; settings: at 30 mg/kg; method in brief: as §2
Ovis aries [3] = test: Anthelmintic activity against adult liver fluke (Fasciola hepatica) in sheep, after peroral administration of 30 mg/kg was determined; I means no effect on sheep fecal fluke egg output; format: functional, organism-based; design: dose 30 mg/kg; settings: at 30 mg/kg; method in brief: as §2
Mus musculus [4] = test: Nematocidal activity against Nematospiroides dubius induced necropsy in mouse, after oral administration of 100 mg/kg; format: functional; method in brief: as §1
Ovis aries [5] = test: Anthelmintic activity against adult liver fluke (Fasciola hepatica) in sheep, after peroral administration of 15 mg/kg was determined; format: functional; settings: route oral; method in brief: as §2
Ovis aries [6] = test: Anthelmintic activity against adult liver fluke (Fasciola hepatica) in sheep, after peroral administration of 20 mg/kg was determined; format: functional; settings: route oral; method in brief: as §2
Mus musculus [7] = test: Nematocidal activity against Nematospiroides dubius induced necropsy in mouse, after oral administration of 50 mg/kg of the compound; format: functional; method in brief: as §1
Ovis aries [8] = test: Anthelmintic activity against adult liver fluke (Fasciola hepatica) in sheep, after peroral administration of 30 mg/kg was determined. Value in parentheses indicate number of animals used; format: functional; settings: route oral; method in brief: as §2
Mus musculus [9] = test: Nematocidal against Nematospiroides dubius in mouse was determined at 0.5 mg/kg peroral dose of compound; format: functional; settings: route oral; method in brief: as §1
Mus musculus [10] = test: Nematocidal against Nematospiroides dubius in mouse was determined at 1 mg/kg peroral dose of compound; format: functional; settings: route oral; method in brief: as §1
Mus musculus [11] = test: Nematocidal against Nematospiroides dubius in mouse was determined at 50 mg/kg peroral dose of compound; all animals died at this dose; format: functional, organism-based; design: dose 50 mg/kg; method in brief: as §1
Mus musculus [12] = test: Nematocidal against Nematospiroides dubius in mouse was determined at 5 mg/kg peroral dose of compound; format: functional; settings: route oral; method in brief: as §1
Ovis aries [13] = test: Toxic activity expressed as the percentage against liver fluke in the sheep at 15 mg/kg peroral administration of dose; format: ADME, organism-based; design: dose 15 mg/kg, route oral; settings: in vivo, po
Method in brief: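 Fasciola hepatica in sheep, controlled test; animals necropsied only when fecal egg count fell; postmortem fluke burdens compared with untreated control sheep (10 controls).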

Ovis aries [14] = test: Toxic activity expressed as the percentage against liver fluke in the sheep at 30 mg/kg peroral administration of dose; lethal; format: ADME, organism-based; design: dose 30 mg/kg, route oral; settings: in vivo, po
Ovis aries [15] = test: Anthelmintic activity against adult liver fluke (Fasciola hepatica) in 3 sheep, after peroral administration of 30 mg/kg was determined. Value in parentheses indicate number of animals used; format: functional; settings: route oral; method in brief: as §2
Ovis aries [16] = test: Anthelmintic activity against adult liver fluke (Fasciola hepatica) in 2 sheep, after peroral administration of 30 mg/kg was determined. Value in parentheses indicate number of animals used; format: functional; settings: route oral; method in brief: as §2
Ovis aries [17] = test: Anthelmintic activity against adult liver fluke (Fasciola hepatica) in 2 sheep, after peroral administration of 30 mg/kg was determined.; format: functional; settings: route oral; method in brief: as §2
Ovis aries [18] = test: Anthelmintic activity against adult liver fluke (Fasciola hepatica) in sheep, after peroral administration of 20 mg/kg; I means no effect on sheep fecal fluke egg output; format: functional, organism-based; design: dose 20 mg/kg; settings: at 20 mg/kg; method in brief: as §2
Ovis aries [19] = test: Anthelmintic activity against adult fecal fluke egg output in sheep, after peroral administration of 30 mg/kg; I means no effect on sheep fecal fluke egg output; format: functional, organism-based; design: dose 30 mg/kg; settings: at 30 mg/kg; method in brief: as §2
Mus musculus [20] = test: Nematocidal activity against Nematospiroides dubius induced necropsy in mouse, after oral administration of 100 mg/kg of the compound; format: functional; method in brief: as §1
Ovis aries [21] = test: Anthelmintic activity against adult liver fluke (Fasciola hepatica) in sheep, after peroral administration of 20 mg/kg was determined; I means no effect on sheep fecal fluke egg output; format: functional, organism-based; design: dose 20 mg/kg; settings: at 20 mg/kg; method in brief: as §2
Mus musculus [22] = test: Nematocidal activity against Nematospiroides dubius induced necropsy in mouse, after oral administration of 12.5 mg/kg of the compound; format: functional
Method in brief: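 Female LACA mice (7 weeks) infected orally with 100 N. dubius L3 larvae; single oral dose as solution in PEG 400 on infection day 10, four mice per group; necropsied 4 days later; percent activity by comparing treated and untreated worm burdens.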

Mus musculus [23] = test: Nematocidal activity against Nematospiroides dubius induced necropsy in mouse, after oral administration of 25 mg/kg of the compound; format: functional; method in brief: as §1
Ovis aries [24] = test: Anthelmintic activity against adult liver fluke (Fasciola hepatica) in sheep, after peroral administration of 10 mg/kg was determined; format: functional; settings: route oral; method in brief: as §2
Ovis aries [25] = test: Anthelmintic activity against adult liver fluke (Fasciola hepatica) in sheep, after peroral administration of 5 mg/kg was determined; format: functional; settings: route oral; method in brief: as §2
Ovis aries [26] = test: Anthelmintic activity against adult liver fluke (Fasciola hepatica) in sheep, after peroral administration of 7.5 mg/kg was determined; format: functional; settings: route oral; method in brief: as §2

Structure (SMILES)	Reduction [1] [%]	Activity (Fasciola hepatica) [%]	Reduction (Mus musculus [4]) [%]	further results
CS/C(=N\c1cccc(C2CN3CCSC3=N2)c1)Nc1ccc(C)c(C)c1 (stereo not given)	0	85		
CS/C(=N\c1cccc(C2CN3CCSC3=N2)c1)NC1CCCCC1 (stereo not given)	15			Activity (Ovis aries [2]): inactive
CCCCCCCCS/C(=N\c1cccc(C2CN3CCSC3=N2)c1)Nc1ccccc1 (stereo not given)	0			Activity (Ovis aries [3]): inactive
CS/C(=N\c1cccc(C2CN3CCSC3=N2)c1)Nc1cccc([N+](=O)[O-])c1 (stereo not given)	95	91	95	Activity (Ovis aries [5]): 100%
CS/C(=N\c1cccc(C2CN3CCSC3=N2)c1)Nc1ccc(C)cc1 (stereo not given)	0	91		
CS/C(=N\c1cccc(C2CN3CCSC3=N2)c1)Nc1ccc(C(C)=O)cc1 (stereo not given)	100	100	93	Activity (Ovis aries [5]): 100%
CS/C(=N\c1cccc(C2CN3CCSC3=N2)c1)Nc1ccc(C(F)(F)F)cc1 (stereo not given)	74	100		Activity (Ovis aries [5]): 100%
CS/C(=N\c1cccc(C2CN3CCSC3=N2)c1)Nc1ccccc1Cl (stereo not given)	23			Activity (Ovis aries [2]): inactive
CS/C(=N\c1cccc(C2CN3CCSC3=N2)c1)Nc1ccc([S+](C)[O-])cc1 (stereo not given)	97	100	33	Activity (Ovis aries [5]): 14%; Activity (Ovis aries [6]): 66%
CS/C(=N\c1ccccc1)N(C)c1cccc(C2CN3CCSC3=N2)c1 (stereo not given)	0			Activity (Ovis aries [3]): inactive
CS/C(=N\c1cccc(C2CN3CCSC3=N2)c1)Nc1ccc([N+](=O)[O-])cc1 (stereo not given)	100		100	Reduction (Mus musculus [7]): 95%; Activity (Ovis aries [6]): 85%; Activity (Ovis aries [8]): 94%
Nc1cccc(C2CN3CCSC3=N2)c1 (stereo not given)				Reduction (Mus musculus [9]): 43%; Reduction (Mus musculus [10]): 99%; Reduction (Mus musculus [11]): all animals died at this dose; Reduction (Mus musculus [12]): 100%; Activity (Ovis aries [13]): 0%; Activity (Ovis aries [14]): lethal
CCCCCCN/C(=N/c1cccc(C2CN3CCSC3=N2)c1)SC (stereo not given)	52			Activity (Ovis aries [2]): inactive
CS/C(=N\c1cccc(C2CN3CCSC3=N2)c1)Nc1cccc(F)c1 (stereo not given)	100	66	100	Reduction (Mus musculus [7]): 64%
CS/C(=N\c1cccc(C2CN3CCSC3=N2)c1)Nc1ccc(Cl)cc1 (stereo not given)	88	100	0	
CS/C(=N\c1cccc(C2CN3CCSC3=N2)c1)Nc1cccc(C#N)c1 (stereo not given)	100		54	Activity (Ovis aries [5]): 63%; Activity (Ovis aries [6]): 100%; Activity (Ovis aries [15]): 100%
CS/C(=N\c1cccc(C2CN3CCSC3=N2)c1)Nc1ccccc1C#N (stereo not given)	0			Activity (Ovis aries [3]): inactive

Structure (SMILES)	Reduction [1] [%]	Activity (Fasciola hepatica) [%]	Reduction (Mus musculus [4]) [%]	further results
CS/C(=N\c1cccc(C2CN3CCSC3=N2)c1)Nc1ccc(SC)cc1 (stereo not given)	95		30	Activity (Ovis aries [5]): 71%; Activity (Ovis aries [6]): 80%; Activity (Ovis aries [16]): 100%
c1ccc(C2CN3CCSC3=N2)cc1 (stereo not given) [TETRAMISOLE]				Reduction (Mus musculus [10]): 43%; Reduction (Mus musculus [12]): 57%
CS/C(=N\c1cccc(C2CN3CCSC3=N2)c1)Nc1ccc(S(C)(=O)=O)cc1 (stereo not given)	100		94	Reduction (Mus musculus [7]): 41%; Activity (Ovis aries [5]): 74%; Activity (Ovis aries [6]): 89%; Activity (Ovis aries [17]): 100%
CS/C(=N\c1cccc(C2CN3CCSC3=N2)c1)Nc1cccc(Br)c1 (stereo not given)	79	100	56	Activity (Ovis aries [5]): 77%; Activity (Ovis aries [6]): 100%
CS/C(=N\c1cccc(C2CN3CCSC3=N2)c1)Nc1ccc(Br)cc1 (stereo not given)	73	94	0	Activity (Ovis aries [6]): 100%
CCCCS/C(=N\c1cccc(C2CN3CCSC3=N2)c1)Nc1ccccc1 (stereo not given)	0			Activity (Ovis aries [3]): inactive
CS/C(=N\c1cccc(C2CN3CCSC3=N2)c1)Nc1ccc(Cl)c(Cl)c1 (stereo not given)	0	63	0	
CS/C(=N\c1cccc(C2CN3CCSC3=N2)c1)Nc1cccc(Cl)c1 (stereo not given)	99	91	87	Activity (Ovis aries [18]): inactive
CC(C)S/C(=N\c1cccc(C2CN3CCSC3=N2)c1)Nc1ccccc1 (stereo not given)	0			Activity (Ovis aries [3]): inactive
CCS/C(=N\c1cccc(C2CN3CCSC3=N2)c1)Nc1ccccc1 (stereo not given)	92	97		Activity (Ovis aries [18]): inactive
CCCS/C(=N\c1cccc(C2CN3CCSC3=N2)c1)Nc1ccccc1 (stereo not given)	64			Activity (Ovis aries [19]): inactive
CS/C(=N\c1cccc(C2CN3CCSC3=N2)c1)Nc1ccccc1 (stereo not given)	99			Activity (Mus musculus [20]): 38%; Activity (Mus musculus [7]): 0%; Activity (Ovis aries [17]): 94%
CCOC(=O)c1ccc(N/C(=N/c2cccc(C3CN4CCSC4=N3)c2)SC)cc1 (stereo not given)	74	97		Activity (Ovis aries [21]): inactive
COc1ccc(N/C(=N/c2cccc(C3CN4CCSC4=N3)c2)SC)cc1 (stereo not given)	0			Activity (Ovis aries [2]): inactive
CS/C(=N\c1cccc([C@H]2CN3CCSC3=N2)c1)Nc1ccc(C#N)cc1	100		100	Reduction (Mus musculus [22]): 66%; Reduction (Mus musculus [23]): 99.9%; Reduction (Mus musculus [7]): 100%; Activity (Ovis aries [24]): 100%; Activity (Ovis aries [25]): 85%; Activity (Ovis aries [26]): 91%
CS/C(=N\c1cccc(C2CN3CCSC3=N2)c1)Nc1ccc(F)cc1 (stereo not given)	100	60	0	
c1ccc(CS/C(=N\c2cccc(C3CN4CCSC4=N3)c2)Nc2ccccc2)cc1 (stereo not given)	0			Activity (Ovis aries [3]): inactive
